NPY-Y1 antag: NPY-Y1 (human) receptor antagonism | P25929 | inhibition, % at 3.6 µM | HEK293-CNG Y1 cells, membrane potential fluorescence; NPY at EC95, then isoproterenol | 1% of 200,000 active | AID 1040;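 active = inhibition above the campaign mean inhibition of all tested compounds plus 3 SD, cut at about 20% in these data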;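 note: 0% = DMSO wells given NPY plus isoproterenol and 100% = isoproterenol alone without NPY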
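Test system – HEK293 Y1/CNG channel cell line · Also added – NPY agonist 25 nM, then isoproterenol 1 µM plus Ro 20-1724 25 µM · Compound dosing – one concentration, 3.6 µM, in 0.4% DMSO · Schedule – compound incubation 1 h at room temperature, readout 45 min post-stimulation · Technique – fluorescence, membrane potential probe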
NPY-Y2 PAM-ag: potentiators or agonists of human neuropeptide Y receptor Y2; P49146; cells expressing NPY-Y2, potentiator/agonist read-out; activation, % at 3.6 µM; 0.45% of 220,000 active; in the data active = activation above about 27%;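 note: cells stimulated with NPY near EC25 plus isoproterenol at EC100; 0% = vehicle plus submaximal agonist and 100% = vehicle plus saturating agonist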
Target sequence (P49146 whole entry, looked up): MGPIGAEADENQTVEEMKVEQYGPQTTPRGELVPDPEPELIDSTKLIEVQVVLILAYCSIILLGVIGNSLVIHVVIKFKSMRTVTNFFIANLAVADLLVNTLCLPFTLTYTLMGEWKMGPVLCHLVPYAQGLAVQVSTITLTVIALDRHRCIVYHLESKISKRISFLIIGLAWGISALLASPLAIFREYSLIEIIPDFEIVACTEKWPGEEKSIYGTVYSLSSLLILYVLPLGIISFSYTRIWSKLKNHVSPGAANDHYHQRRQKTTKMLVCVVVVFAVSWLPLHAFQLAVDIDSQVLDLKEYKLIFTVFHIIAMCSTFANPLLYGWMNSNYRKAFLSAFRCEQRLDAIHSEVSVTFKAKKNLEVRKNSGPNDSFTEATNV
NPY1 pot ag: potentiators or agonists of human neuropeptide Y receptor Y1; 0.37% of 220,000 active; NPY-Y1 expressing cells, potentiator/agonist activation; P25929; activation, % at 3.6 µM; in the data active = activation above about 33%, passing the limit was not always enough;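 note: cells stimulated with NPY at EC10 then isoproterenol at EC100; 0% = low agonist plus stimulus and 100% = saturating agonist plus stimulus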
RAM network inh: blocks the yeast RAM network; inhibition, % at 50 µM; AID 868; 1.8% of 190,000 active; S. cerevisiae dse1pr::URA3 reporter, 5-FOA growth OD615, 2 d; analog-sensitive cbk1-as2 kinase mutant strain;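 active = inhibition above a set limit, 3 SD over mean compound inhibition, cut at about 8.4% in these data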;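 note: 0% = DMSO-only wells with no growth and 100% = 10 µM 1-NA-PP1 full growth; inhibition rescues growth on 5-FOA so higher OD means more RAM inhibition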
Insulin prom inh: TRM-6 insulin promoter activity inhibition. 0.9% of 130,000 active. TRM-6 cells, insulin promoter-eGFP reporter, imaging; reporter expression induced with tamoxifen. AID 1273. inhibition, % at 2 µM;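 active = inhibition above the mean plus 3 SD, with well images judged a real hit on visual review, cut at about 60% in these data, passing the limit was not always enough; inconclusive = inhibition over the cutoff but images rejected on review; inactive = inhibition not above the cutoff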
NPY-Y2 antag: antagonists of human neuropeptide Y receptor Y2 | NPY-Y2 expressing cells, antagonist mode | AID 793 | 0.99% of 140,000 active | inhibition, % at 2.7 µM; in the data active = inhibition above about 17%;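 note: 0% = vehicle with agonist challenge and 100% = reference antagonist with challenge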
NPY1 antag ctr: antagonizes human NPY-Y1, counter-screen to NPY-Y2 antagonists; inhibition, % at 3.6 µM; 19% of 710 active; cell-based NPY-Y1 antagonism counterscreen; shares compounds with NPY-Y2 antag; AID 1256; in the data active = inhibition above about 20%;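 note: cells challenged with NPY then isoproterenol with cAMP sensed through a CNG channel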
NPY-Y2 ant conf: confirmation of human neuropeptide Y receptor Y2 antagonists; inhibition, % at 2.8 µM; HEK293 NPY-Y2 CNG channel, membrane potential fluorescence; 32% of 710 active; shares compounds with NPY-Y2 antag;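 active = mean inhibition of triplicate wells above the hit cutoff set in the primary screen, cut at about 17% in these data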;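 note: 0% = DMSO with NPY challenge and 100% = BIIE0246 high control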
* marks the source's active call; other numbers are inactive results; u = inconclusive; x = no result given. Only some compounds are listed: those with a hit (about 3.8% of all), similar ones and a draw of the others.

SMILES	NPY-Y1 antag	NPY-Y2 PAM-ag	NPY1 pot ag	RAM network inh	Insulin prom inh	NPY-Y2 antag	NPY1 antag ctr	NPY-Y2 ant conf
O=C(Cc1ccc(Br)cc1)OCC(=O)N1CCc2ccccc2C1	8	-11	-16	0	x	18*	7	8
O=C(Nc1ccc([N+](=O)[O-])cn1)c1cc(-c2cccc(Br)c2)nc2ccccc12	6	-2	-8	6	-26	2	x	x
COC(=O)/C(=N/Nc1cccc(C)c1)N1CCCc2ccccc21	19	-3	-14	7	x	6	x	x
Cc1ccc(-c2cc(C(F)F)n3ncc(C(=O)N4CCN(c5ccccn5)CC4)c3n2)cc1	6	-7	-28	0	x	20*	19	17
COc1ccccc1C/C(N)=N/OC(=O)COc1ccccc1C	2	-19	-32	1	x	28*	6	4
O=C(Cc1ccc2c(c1)CCCC2)Nc1ccc2ccccc2c1	18	-14	-11	5	23	18*	11	13
Cc1cc(OCC(=O)O/N=C(\N)c2ccccc2)ccc1Cl	10	-4	-10	8	17	19*	7	10
CCCCc1cc(O)c(CCCC)c(O)c1	-6	14	19	-2	x	21*	-1	-4
Cc1ccc(NC(=S)Nc2ccc(F)cc2)c(C)c1	3	-7	8	-1	x	x	x	x
CC(C)CCNC(=O)C1CCN(C(=O)N(C)C)CC1	-4	-8	6	3	53	0	x	x
COc1ccc(-c2nc(N3CCCC3)[nH]c(=O)c2C#N)cc1	-3	-13	-21	5	0	0	x	x
CC(C)OP(=O)(OC(C)C)C(NC(=O)c1ccc(Br)cc1)c1ccccc1 (stereo not given)	9	-10	1	3	-33	4	x	x
Cn1c(SCc2ccccc2[N+](=O)[O-])nnc1-c1cccnc1	2	-13	2	2	x	x	x	x
Cc1ccc(NC(=S)N(CCCN2CCOCC2)Cc2cccnc2)cc1C	-2	13	6	0	x	x	x	x
CC(C)(C)CC(C)(C)NCC(O)COc1c(F)cc(Br)cc1F (stereo not given)	7	6	-21	3	-41	5	x	x
COC(=O)c1ccc(C2C(Oc3ccc(OC)cc3)C(=O)N2CCc2ccc(OC)c(OC)c2)cc1 (stereo not given)	11	3	-15	3	15	3	x	x
CC(C)Sc1nsc2nc(=O)c(/C=C3\C=Nc4ccccc43)c(N)n12	-2	-12	-23	7	x	x	x	x
O=C(CSc1nnc(SCc2ccccc2)s1)N/N=C/c1c(Cl)cccc1Cl	2	-12	-20	10*	0	26*	13	16
Cc1sc2ncn(/N=C/c3ccco3)c(=O)c2c1C	x	4	-11	x	x	x	x	x
COCCNC(=O)/C(C#N)=C/c1ccc(-c2ccc(S(=O)(=O)N3CCOCC3)cc2)o1	2	5	-17	3	14	1	x	x
CC(Sc1ccc(Cl)cc1)C(=O)Nc1ccccc1-c1ccccc1 (stereo not given)	18	-25	-37	2	-50	20*	15	25*
N#Cc1nc(-c2cccs2)oc1N1CCN(c2ccccc2)CC1	12	-7	-49	7	-67	18*	7	12
Cc1cc(OCC(=O)NC(C)(C)C)ccc1Cl	-1	-6	5	0	3	0	x	x
COc1cccc(-n2c(SCC(=O)NCCc3ccccc3)nnc2-c2ccoc2C)c1	0	0	4	0	6	3	x	x
CCOc1ccc(-n2c(-c3ccccc3)nnc2-c2ccccc2)cc1	10	-24	-32	2	25	21*	7	15
SMILES	NPY-Y1 antag	NPY-Y2 PAM-ag	NPY1 pot ag	RAM network inh	Insulin prom inh	NPY-Y2 antag	NPY1 antag ctr	NPY-Y2 ant conf
CC(C)c1cc(Nc2cccc(O)c2)cc(C(C)C)c1O	5	10	3	x	-27	0	x	x
Cc1cc(C)c2c(=O)[nH]c(SCC(=O)Nc3ccccc3)nc2n1	-1	-8	-7	4	x	19*	1	5
CN(C(=O)c1ccc2c(c1)OCO2)C1(C(=O)NC2CCCC2)CCCCC1	2	4	-15	1	-31	2	x	x
O=C(COc1ccc(Cl)cc1Cl)N/N=C/CCc1ccccc1	1	-26	11	2	x	21*	3	8
CCc1nc(N(CC)CC)c2oc3ccccc3c2n1	14	-9	-15	0	u	19*	9	6
O=C(COC(=O)c1ccc(Br)cc1)NCCN1C(=O)CSC1=O	4	-3	-18	0	-62	x	x	x
CCC(C)(C)NC(=O)C(c1cccn1C)N(Cc1ccc(OC)cc1)C(=O)Cn1nnc2ccccc21 (stereo not given)	52*	-81	-159	1	41	53*	x	x
O=C(O)CCC(=O)NNC(=O)COc1ccc(Cl)cc1Cl	-4	-2	8	2	x	x	x	x
COc1cc(/C=N/NC(=O)c2cccc([N+](=O)[O-])c2)ccc1OCc1ccccc1	-1	5	-16	3	-29	4	x	x
Cc1cc(C)nc(SCCC(=O)N(C)C)n1	0	14	15	0	x	0	x	x
COc1ccccc1NC(=O)c1ccc(COc2ccc3c(c2)CCC3)cc1	4	3	-8	8	x	22*	4	16
Cc1nn(C(C)(C)C)c(OC(=O)c2cccs2)c1Sc1ccccc1	13	7	-18	11*	56	26*	11	6
c1ccc(N(c2ccccc2)c2nc(-n3ccnc3)nc(-n3ccnc3)n2)cc1	3	18	36	1	0	23*	6	3
O=C(CNC(=O)c1ccccc1)NC1(C(=O)NC2CCCCC2)CCCCC1	-1	6	-3	1	0	x	x	x
COc1ccc(C2Nc3ccccc3C(=O)N2Cc2ccco2)cc1COc1ccccc1F (stereo not given)	19	-13	-12	3	-32	25*	6	11
O=C(/C=C/c1cccc2ccccc12)c1ccncc1	-4	8	-4	-2	x	20*	11	19*
CN(C)S(=O)(=O)c1ccc(N2CCCC2)c(C(=O)NC(c2ccccc2)c2ccccc2)c1	13	-15	8	2	-30	23*	16	9
O=C(O)CSc1nnc(Cc2cccc3ccccc23)n1-c1cc(C(F)(F)F)cc(C(F)(F)F)c1	x	19	15	x	x	x	x	x
